From ChEMBL document CHEMBL5331111, “Synthetic Biology Facilitates Semisynthetic Development of Type V Glycopeptide Antibiotics Targeting Vancomycin-Resistant Enterococcus” (J Med Chem, 2023)
In brackets after ≈: the same amount, converted by molar mass. Activity calls are given as the source filed them. No cut-off for these calls is given here.

What was measured:
[1] = tested on: Mycolicibacterium smegmatis; test: Antimycobacterial activity against Mycobacterium smegmatis MC2 155 assessed as inhibition of bacterial growth measured after 2 days by resazurin dye based analysis; assay type: functional; conditions: MC2 155, 48 h, time 2 day
Outline: (§1)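 Strains grown in 7H9 broth with 0.2% glycerol, 10% OADC and 0.05% Tween-80. Inoculum was about 5 × 10^5 CFU/mL, checked by plating on 7H10/OADC agar to be 3–8 × 10^5. Read at 2 days for M. smegmatis and 7 days for M. tuberculosis H37Ra, M. bovis and M. avium. Resazurin 30 μg/mL was then added for one further day. Values are averages of at least two experiments.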

Enterococcus faecium [2] = test: Antibacterial activity against vancomycin-resistant Enterococcus faecium ATCC 700221 assessed as inhibition of bacterial growth by Mueller-Hinton broth based assay; assay type: functional
Enterococcus faecalis = test: Antibacterial activity against vancomycin-resistant Enterococcus faecalis ATCC 51299 assessed as inhibition of bacterial growth by Mueller-Hinton broth based assay; assay type: functional
Bacillus subtilis = test: Antibacterial activity against Bacillus subtilis 168 assessed as reduction in bacterial growth by Mueller-Hinton broth based assay; assay type: functional
Outline: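 Broth MIC by standard procedure in Mueller-Hinton broth, for both B. subtilis 168 and S. aureus ATCC 33591.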

Enterococcus gallinarum = test: Antibacterial activity against vancomycin-resistant Enterococcus gallinarum ATCC 49573 assessed as inhibition of bacterial growth by Mueller-Hinton broth based assay; assay type: functional
Enterococcus faecium [3] = test: Antibacterial activity against Enterococcus faecium WCC 0491 assessed as inhibition of bacterial growth by Mueller-Hinton broth based assay; assay type: functional
Enterococcus faecium [4] = test: Antibacterial activity against Enterococcus faecium WCC 0492 assessed as inhibition of bacterial growth by Mueller-Hinton broth based assay; assay type: functional
Enterococcus faecium [5] = test: Antibacterial activity against Enterococcus faecium WCC 0495 assessed as inhibition of bacterial growth by Mueller-Hinton broth based assay; assay type: functional
Enterococcus faecium [6] = test: Antibacterial activity against Enterococcus faecium WCC 0496 assessed as inhibition of bacterial growth by Mueller-Hinton broth based assay; assay type: functional
Enterococcus faecium [7] = test: Antibacterial activity against Enterococcus faecium WCC 0498 assessed as inhibition of bacterial growth by Mueller-Hinton broth based assay; assay type: functional
Enterococcus faecium [8] = test: Antibacterial activity against Enterococcus faecium WCC 0499 assessed as inhibition of bacterial growth by Mueller-Hinton broth based assay; assay type: functional
Enterococcus faecium [9] = test: Antibacterial activity against Enterococcus faecium WCC 0502 assessed as inhibition of bacterial growth by Mueller-Hinton broth based assay; assay type: functional
Enterococcus faecium [10] = test: Antibacterial activity against Enterococcus faecium WCC 0506 assessed as inhibition of bacterial growth by Mueller-Hinton broth based assay; assay type: functional
Enterococcus faecium [11] = test: Antibacterial activity against Enterococcus faecium WCC 0516 assessed as inhibition of bacterial growth by Mueller-Hinton broth based assay; assay type: functional
Enterococcus faecium [12] = test: Antibacterial activity against Enterococcus faecium WCC 0528 assessed as inhibition of bacterial growth by Mueller-Hinton broth based assay; assay type: functional
Enterococcus faecium [13] = test: Antibacterial activity against Enterococcus faecium WCC 0533 assessed as inhibition of bacterial growth by Mueller-Hinton broth based assay; assay type: functional
Enterococcus faecium [14] = test: Antibacterial activity against Enterococcus faecium WCC 0534 assessed as inhibition of bacterial growth by Mueller-Hinton broth based assay; assay type: functional
Enterococcus faecium [15] = test: Antibacterial activity against Enterococcus faecium WCC 0537 assessed as inhibition of bacterial growth by Mueller-Hinton broth based assay; assay type: functional
Enterococcus faecium [16] = test: Antibacterial activity against Enterococcus faecium WCC 0586 assessed as inhibition of bacterial growth by Mueller-Hinton broth based assay; assay type: functional
Enterococcus faecium [17] = test: Antibacterial activity against vancomycin-resistant Enterococcus faecium WCC 0541 assessed as inhibition of bacterial growth by Mueller-Hinton broth based assay; assay type: functional
Enterococcus faecium [18] = test: Antibacterial activity against Enterococcus faecium WCC 0545 assessed as inhibition of bacterial growth by Mueller-Hinton broth based assay; assay type: functional
Enterococcus faecium [19] = test: Antibacterial activity against Enterococcus faecium WCC 0553 assessed as inhibition of bacterial growth by Mueller-Hinton broth based assay; assay type: functional
Enterococcus faecium [20] = test: Antibacterial activity against Enterococcus faecium WCC 0558 assessed as inhibition of bacterial growth by Mueller-Hinton broth based assay; assay type: functional
Enterococcus faecium [21] = test: Antibacterial activity against Enterococcus faecium WCC 0587 assessed as inhibition of bacterial growth by Mueller-Hinton broth based assay; assay type: functional
[22] = tested on: Mycolicibacterium fortuitum; test: Antimycobacterial activity against Mycobacterium fortuitum ATCC 6891 assessed as inhibition of bacterial growth measured after 2 days by resazurin dye based analysis; assay type: functional; conditions: ATCC 6891, 48 h, time 2 day
Outline: (§2)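 Cultured in 7H9 with 0.2% glycerol, 10% OADC and 0.05% Tween-80. Inoculum diluted to ~5 × 10^5 CFU/mL and confirmed at 3–8 × 10^5 by plating on 7H10 agar. Growth read at 2 days, then 30 μg/mL resazurin added for one more day. Values averaged from at least two experiments.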

[23] = tested on: Mycobacteroides abscessus; test: Antimycobacterial activity against Mycobacterium abscessus ATCC 19977 assessed as inhibition of bacterial growth measured after 2 days by resazurin dye based analysis; assay type: functional; conditions: ATCC 19977, 48 h, time 2 day; outline: as §2
[24] = tested on: Mycobacterium tuberculosis; test: Antimycobacterial activity against Mycobacterium tuberculosis H37Ra assessed as inhibition of bacterial growth measured after 7 days by resazurin dye based analysis; assay type: functional; conditions: 168 h, time 7 day; outline: as §1
[25] = Antimycobacterial activity against Mycobacterium avium subsp. avium ATCC 25291 assessed as inhibition of bacterial growth measured after 7 days by resazurin dye based analysis; assay type: functional; conditions: ATCC 25291, 168 h, time 7 day; outline: as §1
[26] = Cytotoxicity against HEK293 cells assessed as inhibition of cell growth incubated for 48 hrs by Cell-Titer Glo reagent based analysis; assay type: toxicity; conditions: human
Outline: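 HEK293 cells seeded at 7500 cells/well in DMEM with 10% FBS, 2 mM glutamine and pen/strep, and left 18 h at 37 °C under 5% CO2. Compound then added at 1% final DMSO and incubated 48 h. Viability read by CellTiter-Glo luminescence and normalized to DMSO-only wells. Curves fitted by 4PL constrained to 0–1.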

[27] = Hemolytic activity in human RBC incubated for 1 hr by absorbance based analysis; assay type: toxicity, cell-based, Erythrocyte; conditions: red blood cells (erythrocytes)
Outline: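 Human K2-EDTA blood RBCs washed twice in 150 mM NaCl, resuspended in PBS pH 7.4, then diluted 1:50. Incubated with compound at 1% final DMSO for 1 h at 37 °C and pelleted at 500g for 5 min. Supernatant absorbance read at 540 nm. Controls were DMSO-only and a Triton X-100 dilution series (20% to 0.02%).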

Enterococcus faecium [28] = test: Antibacterial activity against Vancomycin-resistant Enterococcus faecium ATCC 700221 infected in cyclophosphamide induced neutropenic thigh infection CD-1 mouse model assessed as reduction in weight loss at 100 mg/kg, ip qid measured after 24 hrs post-infection; assay type: functional, organism-based
Outline: (§3)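 Female CD-1 mice, 6–10 weeks old, made neutropenic with i.p. cyclophosphamide (150 mg/kg day 4, 100 mg/kg day 1). About 1 × 10^6 CFU of E. faecium ATCC 700221, grown in BHI with vancomycin, were injected into each thigh. Dosing was i.p. at 1, 3, 5 and 20 h post-infection, in PEG400/DMSO/H₂O (45/5/50) vehicle, with vehicle controls. Mice were euthanized at 24 h.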

Enterococcus faecium [29] = test: Antibacterial activity against Vancomycin-resistant Enterococcus faecium ATCC 700221 infected in cyclophosphamide induced neutropenic thigh infection CD-1 mouse model assessed as increase in survival rate at 100 mg/kg, ip qid measured after 24 hrs post-infection; assay type: functional, organism-based; outline: as §3
Enterococcus faecium [30] = test: Antibacterial activity against Vancomycin-resistant Enterococcus faecium ATCC 700221 infected in cyclophosphamide induced neutropenic thigh infection CD-1 mouse model assessed as reduction in blood bacterial load at 100 mg/kg, ip qid measured after 24 hrs post-infection; assay type: functional; outline: as §3
[31] = Toxicity in cyclophosphamide induced neutropenic thigh infection CD-1 mouse model infected with Vancomycin-resistant Enterococcus faecium ATCC 700221 assessed as change in thigh weight at 100 mg/kg, ip qid measured after 24 hrs post-infection; assay type: organism-based; conditions: in vivo; outline: as §3
[32] = Toxicity in cyclophosphamide induced neutropenic thigh infection CD-1 mouse model infected with Vancomycin-resistant Enterococcus faecium ATCC 700221 assessed as change in spleen weight at 100 mg/kg, ip qid measured after 24 hrs post-infection; assay type: organism-based; conditions: in vivo; outline: as §3

With CN(C)CCCNC(=O)[C@@H]1NC(=O)[C@@H]2Cc3ccc(cc3)Oc3cc4cc(c3O)-c3ccc5c(c[nH]c5c3)C[C@@H](NC(=O)C(NC(=O)CCCCCN)c3ccc(O)cc3)C(=O)N[C@H](c3ccc(O)cc3)C(=O)N[C@H]4C(=O)N[C@@H](C(=O)N2C)c2ccc(cc2)Oc2cc1ccc2O (stereo not given in full) the MIC [1] was 0.5 µg/mL (≈ 0.379 µM), the MIC (Enterococcus faecium [2]) was 0.5 µg/mL (≈ 0.379 µM) and the MIC (Enterococcus faecalis) was 1 µg/mL (≈ 0.758 µM). The MIC (Bacillus subtilis) was 1 µg/mL (≈ 0.758 µM), the MIC (Enterococcus gallinarum) was 2 µg/mL (≈ 1.52 µM) and the MIC (Enterococcus faecium [3]) was 1 µg/mL (≈ 0.758 µM). The MIC (Enterococcus faecium [4]) was 2 µg/mL (≈ 1.52 µM), the MIC (Enterococcus faecium [5]) was 1 µg/mL (≈ 0.758 µM) and the MIC (Enterococcus faecium [6]) was 1 µg/mL (≈ 0.758 µM). It also gave an MIC (Enterococcus faecium [7]) of 2 µg/mL (≈ 1.52 µM), an MIC (Enterococcus faecium [8]) of 1 µg/mL (≈ 0.758 µM) and an MIC (Enterococcus faecium [9]) of 1 µg/mL (≈ 0.758 µM). It also gave an MIC (Enterococcus faecium [10]) of 1 µg/mL (≈ 0.758 µM), an MIC (Enterococcus faecium [11]) of 0.5 µg/mL (≈ 0.379 µM) and an MIC (Enterococcus faecium [12]) of 1 µg/mL (≈ 0.758 µM). For the same molecule, the MIC (Enterococcus faecium [13]) was 0.5 µg/mL (≈ 0.379 µM), the MIC (Enterococcus faecium [14]) was 0.5 µg/mL (≈ 0.379 µM) and the MIC (Enterococcus faecium [15]) was 2 µg/mL (≈ 1.52 µM). The MIC (Enterococcus faecium [16]) was 1 µg/mL (≈ 0.758 µM), the MIC (Enterococcus faecium [17]) was 1 µg/mL (≈ 0.758 µM) and the MIC (Enterococcus faecium [18]) was 2 µg/mL (≈ 1.52 µM). For the same molecule, the MIC (Enterococcus faecium [19]) was 1 µg/mL (≈ 0.758 µM), the MIC (Enterococcus faecium [20]) was 1 µg/mL (≈ 0.758 µM) and the MIC (Enterococcus faecium [21]) was 1 µg/mL (≈ 0.758 µM). The MIC [22] was 2 µg/mL (≈ 1.52 µM), the MIC [23] was 2 µg/mL (≈ 1.52 µM) and the MIC [24] was 32 µg/mL (≈ 24.3 µM). For the same molecule, the MIC [25] was greater than 128 µg/mL, the IC50 at 48 h [26] was greater than 256 µg/mL and the IC50 at 1 h [27] was greater than 256 µg/mL. For the same molecule, the Activity (Enterococcus faecium [28]) was “Active”, the Activity (Enterococcus faecium [29]) was “Active” and the “log(activity)” value (Enterococcus faecium [30]) was 3 CFU/g. For the same molecule, the Activity [31] was “Non-Toxic” and the Activity [32] was “Non-Toxic”.
